Assays:
[1] = Ratio of PNS to the PN (Partition coefficient ratio between thio analogue to its oxo analogue)
Outline: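 Partitioning was between equal volumes of 1-octanol and 100 mM sodium phosphate pH 7.0. Phases were separated by centrifugation and each phase was quantified by UV absorbance at a wavelength chosen from spectra. The ratio is the thio analogue's partition coefficient over that of its oxo parent.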

MT2 [2] = assay: Concentration of the drug resulting in 50% reduction of the viral cytopathic effect against HIV-1 replication in MT-2 cells.; format: functional, cell-based; conditions: Homo sapiens
Outline: (§1)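 NCI cytoprotection screen: HIV added at low amounts to T4 lymphoid cells (MT-2 or CEM), allowing at least two complete replication cycles to produce cell killing. […] An AZT-treated positive control was run alongside under identical conditions.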

MT2 [3] = assay: Concentration of the drug resulting in 50% growth inhibition of normal, uninfected cells against HIV-1 replication in MT-2 cells.; format: functional, cell-based; conditions: Homo sapiens; outline: as §1
CCRF-CEM [4] = assay: Concentration of the drug resulting in 50% reduction of the viral cytopathic effect against HIV-1 replication in CEM cells.; format: functional, cell-based; conditions: Homo sapiens; outline: as §1
CCRF-CEM [5] = assay: Concentration of the drug resulting in 50% growth inhibition of normal, uninfected cells against HIV-1 replication in CEM cells.; format: functional, cell-based; conditions: Homo sapiens; outline: as §1
Deoxycytidine kinase = Deoxycytidine kinase (Homo sapiens, UniProt P27707); assay: Inhibitory affect against rabbit deoxycytidine kinase and represented as molt/4F kinase.; set-up: species or system Oryctolagus cuniculus; conditions: target entry is the homologue from another species
Sequence of Deoxycytidine kinase (P27707 whole entry): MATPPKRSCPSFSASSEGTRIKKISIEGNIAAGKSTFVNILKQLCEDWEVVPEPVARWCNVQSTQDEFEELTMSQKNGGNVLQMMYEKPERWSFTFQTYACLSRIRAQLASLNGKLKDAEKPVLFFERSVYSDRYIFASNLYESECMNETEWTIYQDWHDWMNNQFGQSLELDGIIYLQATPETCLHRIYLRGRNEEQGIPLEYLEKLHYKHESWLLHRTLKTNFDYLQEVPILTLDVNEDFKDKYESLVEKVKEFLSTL

| Compound | P ratio [1] | EC50 (MT2 [2]) [µM] | IC50 (MT2 [3]) [µM] | EC50 (CCRF-CEM [4]) [µM] | IC50 (CCRF-CEM [5]) [µM] | Ki (Deoxycytidine kinase) [mM] |
| --- | --- | --- | --- | --- | --- | --- |
| O=c1[nH]c(=S)ccn1[C@H]1CC[C@@H](CO)O1 | 1.56 |  |  |  |  |  |
| Cc1cn([C@H]2C[C@H](N=[N+]=[N-])[C@@H](CO)O2)c(=O)[nH]c1=O [ZIDOVUDINE] |  | 0.18 | > 970 | 0.00032 | > 100 |  |
| O=c1[nH]c(=S)ccn1[C@H]1C=C[C@@H](CO)O1 | 1.23 |  |  |  |  |  |
| Cc1cn([C@H]2C[C@H](N=[N+]=[N-])[C@@H](CO)O2)c(=O)[nH]c1=S | 6.99 |  |  |  |  |  |
| Cc1cn([C@H]2CC[C@@H](CO)O2)c(=O)[nH]c1=S | 6.41 | 39 | 90 | 31 | 93 |  |
| Cc1cn([C@H]2C=C[C@@H](CO)O2)c(=O)[nH]c1=S | 5.39 | 27 | > 80 | 39 | > 430 |  |
| Cc1cn([C@H]2C=C[C@@H](CO)O2)c(=O)[nH]c1=O [STAVUDINE] |  | 2 | 71 | 0.8 | 235 |  |
| Nc1ccn([C@H]2C=C[C@@H](CO)O2)c(=O)n1 |  |  |  |  |  | 4.6 |

Source: ChEMBL document CHEMBL1124944, “Synthesis and in vitro evaluation of some modified 4-thiopyrimidine nucleosides for prevention or reversal of AIDS-associated neurological disorders” (J Med Chem, 1990)
